Measured values pooled from the literature.
Each line is one published result; the experiments were not run side by side.
Read-out: metabolic stability
Species: human

c1ccc(CCNc2nc(-c3ccccn3)nc3ccccc23)nc1 — microsomal CLint (liver microsomes): 42 µL/min/mg
CNS(=O)(=O)Cc1ccc2[nH]cc(CCN(C)C)c2c1 — hepatocyte CLint (hepatocytes; 5 µM): 2.8 µL/min/10⁶ cells
COc1ccnc(-c2nc3ccc(OC)cn3c2Nc2ccc(F)cc2)c1 — microsomal CLint (liver microsomes; 3 µM; pH 7.4): 240 µL/min/mg
Fc1ccccc1Nc1nc(-c2ccccn2)nc2ccccc12 — microsomal CLint (liver microsomes): 88 µL/min/mg
C[C@@H](N)c1cc(Cl)ccc1Cn1c(=S)[nH]c(=O)c2[nH]ccc21 — hepatocyte CLint (hepatocytes): < 1 µL/min/10⁶ cells
c1ccc(C2CCN(c3nc(-c4cnn5c4CCCC5)nc4ccccc34)C2)nc1 (stereo not drawn) — microsomal CLint (liver microsomes): 176 µL/min/mg
CN(c1ccc(F)cc1)c1c(-c2cc(Cl)ccn2)nc2ccccn12 — microsomal CLint (liver microsomes; 3 µM; pH 7.4): 190 µL/min/mg
Fc1ccc(Nc2nc(-c3ccccn3)nc3ccccc23)cc1 — microsomal CLint (liver microsomes): 67 µL/min/mg
Fc1ccc(Nc2c(-c3cccnn3)nc3ccccn23)cc1 — microsomal CLint (liver microsomes; 3 µM; pH 7.4): 64 µL/min/mg
CCCN(CCC)CCc1cccc2c1CC(=O)N2 — hepatocyte CLint (hepatocytes; 1 µM): 1.7 µL/min/10⁶ cells
COc1cc(OC)cc(N(CCNC(C)C)c2ccc3ncc(-c4cnn(C)c4)nc3c2)c1 — hepatocyte CLint (hepatocytes): 2.53 µL/min/10⁶ cells
N#Cc1ccccc1-c1nc(N2CCC(c3ccccn3)C2)c2ccccc2n1 (stereo not drawn) — microsomal CLint (liver microsomes): 350 µL/min/mg
NCc1ccccc1 — hepatocyte CLint (hepatocytes; 5 µM): 16.7 µL/min/10⁶ cells
C=CC(=O)Nc1cc(Nc2nccc(Nc3cc(Cl)c(F)cc3C(C)(C)O)n2)c(OC)cc1N1CC[C@@H](N(C)C)C1 — hepatocyte CLint (hepatocytes): 3.3 µL/min/10⁶ cells
COc1ccnc(-c2nc3ccccn3c2Nc2ccc(F)cc2)c1 — microsomal CLint (liver microsomes; 3 µM; pH 7.4): 120 µL/min/mg
C[C@H]1C[C@@H](N2C(=N)N[C@](C)(c3cccc(Nc4ccc(C5CC5)nc4)c3Cl)CC2=O)CCO1 — hepatocyte CLint (hepatocytes; 0.5 µM): 16 µL/min/10⁶ cells
COc1ccc(-c2nc3ccc(OC)cn3c2Nc2ccc(F)cc2)nc1 — microsomal CLint (liver microsomes; 3 µM; pH 7.4): 44 µL/min/mg
c1ccc(-c2nc(Nc3ccn4nccc4c3)c3ccccc3n2)nc1 — microsomal CLint (liver microsomes): 120 µL/min/mg
C[C@H]1C[C@@H](N2C(=N)N[C@](C)(c3cccc(NC(=O)c4cccc(C#N)c4)c3Cl)CC2=O)CCO1 — hepatocyte CLint (hepatocytes; 0.5 µM): 5 µL/min/10⁶ cells
CC(C)(C)[Si](C)(C)OCCN(c1ccc(F)cc1)c1c(-c2ccccn2)nc2ccccn12 — microsomal CLint (liver microsomes; 3 µM; pH 7.4): > 300 µL/min/mg
O=c1[nH]c(=S)n(Cc2ccc(Cl)cc2CNCC(F)(F)F)c2cc[nH]c12 — hepatocyte CLint (hepatocytes): 4.3 µL/min/10⁶ cells
